Laboratory results as given in ChEMBL document CHEMBL1146260, “Synthesis and antifungal activity of 1H-indole-4,7-diones” (2007).
In brackets after ≈: the same amount, converted by molar mass.

Tests used:
Assay type in all cases: functional
Cryptococcus neoformans = assay: Antifungal activity against Cryptococcus neoformans KCCM 50564 after 1 day by 2-fold broth dilution method; conditions: KCCM 50564, 24 h
Summary of the method: (§1)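 MIC by 2-fold broth dilution in modified Sabouraud dextrose broth; inoculum about 1 · 10⁵ cells/mL; final drug concentrations […]; 37 °C, read after 1 day; 5-fluorocytosine run as standard agent.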

Aspergillus niger = assay: Antifungal activity against Aspergillus niger KCTC 1231 after 2 days by 2-fold broth dilution method; conditions: KCTC 1231, 48 h
Summary of the method: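 Two-fold broth dilution MIC in modified Sabouraud dextrose broth, inoculum about 1 · 10⁵ cells/mL, final agent range […]; incubated at 37 °C, MIC read after 2 days; 5-fluorocytosine as standard agent.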

Candida albicans = assay: Antifungal activity against Candida albicans Berkout KCCM 50235 after 1 day by 2-fold broth dilution method; conditions: KCCM 50235, 24 h; summary of the method: as §1
Candida tropicalis = assay: Antifungal activity against Candida tropicalis Berkout KCCM 50662 after 1 day by 2-fold broth dilution method; conditions: KCCM 50662, 24 h; summary of the method: as §1
Pichia kudriavzevii = assay: Antifungal activity against Candida krusei Berkout KCCM 11655 after 1 day by 2-fold broth dilution method; conditions: KCCM 11655, 24 h; summary of the method: as §1

SMILES	MIC (Cryptococcus neoformans) [µg/mL]	MIC (Aspergillus niger) [µg/mL]	MIC (Candida albicans) [µg/mL]	MIC (Candida tropicalis) [µg/mL]	MIC (Pichia kudriavzevii) [µg/mL]
Nc1nc(=O)[nH]cc1F [FLUCYTOSINE]	12.5 (≈ 96.8 µM)	50 (≈ 387 µM)	6.3 (≈ 48.8 µM)	12.5 (≈ 96.8 µM)	6.3 (≈ 48.8 µM)
Cc1ccc(SC2=C(Sc3ccc(C)c(C)c3)C(=O)c3[nH]ccc3C2=O)cc1C	50 (≈ 119 µM)	100 (≈ 238 µM)	> 100	> 100	> 100
COC(=O)c1cn(-c2ccc(OC)cc2)c2c1C(=O)C(C)=C(C)C2=O	100 (≈ 295 µM)	> 100	> 100	50 (≈ 147 µM)	3.2 (≈ 9.43 µM)
O=C1C(Sc2cccc(Cl)c2)=C(Sc2cccc(Cl)c2)C(=O)c2[nH]ccc21	3.2 (≈ 7.4 µM)	25 (≈ 57.8 µM)	6.3 (≈ 14.6 µM)	1.6 (≈ 3.7 µM)	25 (≈ 57.8 µM)
O=C1C(Sc2ccc(Cl)cc2)=C(Sc2ccc(Cl)cc2)C(=O)c2[nH]ccc21	3.2 (≈ 7.4 µM)	> 100	> 100	12.5 (≈ 28.9 µM)	25 (≈ 57.8 µM)
COC(=O)c1cn(-c2ccc(I)cc2)c2c1C(=O)C(C)=C(C)C2=O	50 (≈ 115 µM)	100 (≈ 230 µM)	25 (≈ 57.4 µM)	12.5 (≈ 28.7 µM)	50 (≈ 115 µM)
COC(=O)c1cn(-c2ccc(C)cc2)c2c1C(=O)C(C)=C(C)C2=O	0.8 (≈ 2.47 µM)	> 100	> 100	> 100	3.2 (≈ 9.9 µM)
CCOC(=O)C(C#N)C1=C(Cl)C(=O)C(C)=C(C)C1=O (stereo not given)	25 (≈ 88.7 µM)	> 100	> 100	> 100	100 (≈ 355 µM)
COC(=O)c1cn(-c2ccc(Br)cc2)c2c1C(=O)C(C)=C(C)C2=O	50 (≈ 129 µM)	3.2 (≈ 8.24 µM)	50 (≈ 129 µM)	6.3 (≈ 16.2 µM)	50 (≈ 129 µM)
COC(=O)c1cn(C)c2c1C(=O)C(C)=C(C)C2=O	1.6 (≈ 6.47 µM)	> 100	> 100	> 100	3.2 (≈ 12.9 µM)
O=C1C(Sc2ccccc2)=C(Sc2ccccc2)C(=O)c2[nH]ccc21	12.5 (≈ 34.4 µM)	50 (≈ 138 µM)	> 100	> 100	> 100
O=C1C(Sc2ccc(F)cc2)=C(Sc2ccc(F)cc2)C(=O)c2[nH]ccc21	6.3 (≈ 15.8 µM)	100 (≈ 250 µM)	> 100	25 (≈ 62.6 µM)	3.2 (≈ 8.01 µM)
COC(=O)C(C#N)C1=C(Cl)C(=O)C(C)=C(C)C1=O (stereo not given)	6.3 (≈ 23.5 µM)	> 100	> 100	> 100	100 (≈ 374 µM)
COC(=O)c1cn(-c2ccc(C(C)C)cc2)c2c1C(=O)C(C)=C(C)C2=O	100 (≈ 285 µM)	3.2 (≈ 9.11 µM)	12.5 (≈ 35.6 µM)	12.5 (≈ 35.6 µM)	100 (≈ 285 µM)
Cc1cccc(SC2=C(Sc3cccc(C)c3)C(=O)c3[nH]ccc3C2=O)c1	3.2 (≈ 8.17 µM)	50 (≈ 128 µM)	> 100	12.5 (≈ 31.9 µM)	> 100
CCc1ccc(-n2cc(C(=O)OC)c3c2C(=O)C(C)=C(C)C3=O)cc1	50 (≈ 148 µM)	3.2 (≈ 9.48 µM)	25 (≈ 74.1 µM)	50 (≈ 148 µM)	50 (≈ 148 µM)

Continued by falling MIC (Cryptococcus neoformans), values first:

MIC (Cryptococcus neoformans) [µg/mL]	MIC (Aspergillus niger) [µg/mL]	MIC (Candida albicans) [µg/mL]	MIC (Candida tropicalis) [µg/mL]	MIC (Pichia kudriavzevii) [µg/mL]	SMILES
100 (≈ 383 µM)	> 100	> 100	25 (≈ 95.7 µM)	50 (≈ 191 µM)	CCOC(=O)c1cn(C)c2c1C(=O)C(C)=C(C)C2=O
50 (≈ 115 µM)	> 100	> 100	> 100	12.5 (≈ 28.7 µM)	O=C1C(Sc2ccc(F)c(F)c2)=C(Sc2ccc(F)c(F)c2)C(=O)c2[nH]ccc21
25 (≈ 63.2 µM)	> 100	50 (≈ 126 µM)	50 (≈ 126 µM)	> 100	O=C1C(Sc2ccc(O)cc2)=C(Sc2ccc(O)cc2)C(=O)c2[nH]ccc21
12.5 (≈ 36.4 µM)	25 (≈ 72.7 µM)	12.5 (≈ 36.4 µM)	12.5 (≈ 36.4 µM)	0.8 (≈ 2.33 µM)	COC(=O)c1cn(-c2ccc(Cl)cc2)c2c1C(=O)C(C)=C(C)C2=O
6.3 (≈ 20.4 µM)	25 (≈ 80.8 µM)	3.2 (≈ 10.3 µM)	12.5 (≈ 40.4 µM)	1.6 (≈ 5.17 µM)	COC(=O)c1cn(-c2ccccc2)c2c1C(=O)C(C)=C(C)C2=O
3.2 (≈ 9.78 µM)	12.5 (≈ 38.2 µM)	> 100	> 100	3.2 (≈ 9.78 µM)	COC(=O)c1cn(-c2ccc(F)cc2)c2c1C(=O)C(C)=C(C)C2=O
3.2 (≈ 6.14 µM)	12.5 (≈ 24 µM)	> 100	> 100	> 100	O=C1C(Sc2ccc(Br)cc2)=C(Sc2ccc(Br)cc2)C(=O)c2[nH]ccc21
1.6 (≈ 4.07 µM)	3.2 (≈ 8.14 µM)	> 100	> 100	6.3 (≈ 16 µM)	COC(=O)c1cn(-c2ccc(OC(F)(F)F)cc2)c2c1C(=O)C(C)=C(C)C2=O
1.6 (≈ 4.74 µM)	6.3 (≈ 18.7 µM)	12.5 (≈ 37.1 µM)	> 100	0.8 (≈ 2.37 µM)	COC(=O)c1cn(-c2ccc(C)c(C)c2)c2c1C(=O)C(C)=C(C)C2=O
